Results published in ChEMBL document CHEMBL1122270, “N-(4-substituted-thiazolyl)oxamic acid derivatives, a new series of potent, orally active antiallergy agents” (1983).

system: Rattus norvegicus; assay: antiallergic activity by rat passive cutaneous anaphylaxis (PCA) assay when administered iv; format: functional; conditions: not given
Method in brief: (§1)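 Male rats sensitized by id injection of diluted rat anti-ovalbumin reaginic serum (0.1 mL each side of shaved back). 24 h later, compound in saline was mixed with 5 mg ovalbumin in 0.5 mL 2% Evans Blue and given iv at 1 mL/kg. Blued-spot diameters were read 30 min later. Six rats per group; ED50 is 50% area reduction versus control, with 95% confidence limits.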

SMILES | ED50 [mg/kg]
COc1ccccc1-c1csc(NC(=O)C(=O)O)n1 | > 1
O=C(O)C(=O)Nc1nc(-c2ccc(O)cc2)cs1 | ~0.1
CCOC(=O)C(=O)Nc1nc(-c2ccccc2OC)cs1 | ~1
O=C(O)C(=O)Nc1ncc(-c2ccccc2)s1 | ~0.3
NCCO.O=C(O)C(=O)Nc1nc(-c2cccc(O)c2)cs1 | ~0.1
COc1ccc(OC)c(-c2csc(NC(=O)C(=O)O)n2)c1.NCCO | ~0.3
COc1cc(-c2csc(NC(=O)C(=O)O)n2)cc(OC)c1OC.NCCO | 1
COc1cc(-c2csc(NC(=O)C(=O)O)n2)ccc1O.NCCO | < 0.1
NCCO.O=C(O)C(=O)Nc1nc(-c2ccc(O)c(O)c2)cs1 | 0.08
COc1cc(OC)cc(-c2csc(NC(=O)C(=O)O)n2)c1 | ~0.1
CCCC(=O)Nc1ccc(-c2csc(NC(=O)C(=O)OCC)n2)cc1 | < 0.3
CCOC(=O)C(=O)Nc1nc(-c2ccc(N(C)C)cc2)cs1 | ~0.3
Cc1cc(O)ccc1-c1csc(NC(=O)C(=O)O)n1.NCCO | 1

system: Rattus norvegicus; assay: Antiallergic activity by rat passive cutaneous anaphylaxis (PCA) assay when administered iv.;value ranges between (0.04-0.3); format: functional; conditions: not given; method in brief: as §1

SMILES | ED50 [mg/kg]
NCCO.O=C(O)C(=O)Nc1nc(-c2ccc(F)cc2)cs1 | 0.11

system: Rattus norvegicus; assay: Antiallergic activity by rat passive cutaneous anaphylaxis (PCA) assay when administered iv;value ranges between (0.01-0.04.); format: functional; conditions: not given; method in brief: as §1

SMILES | ED50 [mg/kg]
CN(C)c1ccc(-c2csc(NC(=O)C(=O)O)n2)cc1 | 0.02

system: Rattus norvegicus; assay: Antiallergic activity by rat passive cutaneous anaphylaxis (PCA) assay when administered iv;value ranges between (0.07-0.4.); format: functional; conditions: not given; method in brief: as §1

SMILES | ED50 [mg/kg]
CC(=O)Nc1ccc(-c2csc(NC(=O)C(=O)O)n2)cc1 | 0.16

system: Rattus norvegicus; assay: Antiallergic activity by rat passive cutaneous anaphylaxis (PCA) assay when administered iv;value ranges between (0.07-1.70).; format: functional; conditions: not given; method in brief: as §1

SMILES | ED50 [mg/kg]
CN(C)c1cccc(-c2csc(NC(=O)C(=O)O)n2)c1.NCCO | 0.35

system: Rattus norvegicus; assay: Antiallergic activity by rat passive cutaneous anaphylaxis (PCA) assay when administered iv;value ranges between (0.2-1.1).; format: functional; conditions: not given; method in brief: as §1

SMILES | ED50 [mg/kg]
COc1ccc(-c2csc(NC(=O)C(=O)O)n2)c(OC)c1 | 0.39

system: Rattus norvegicus; assay: Antiallergic activity by rat passive cutaneous anaphylaxis (PCA) assay when administered iv;value ranges between (0.56-2.74); format: functional; conditions: not given; method in brief: as §1

SMILES | ED50 [mg/kg]
O=C([O-])c1cc(=O)c2c(OCC(O)COc3cccc4oc(C(=O)[O-])cc(=O)c34)cccc2o1.[Na+].[Na+] [CROMOLYN SODIUM] | 1.24

system: Rattus norvegicus; assay: Antiallergic activity by rat passive cutaneous anaphylaxis (PCA) assay when administered iv;value ranges between 0.23-2.24; format: functional; conditions: not given; method in brief: as §1

SMILES | ED50 [mg/kg]
CC(=O)c1cc(-c2csc(NC(=O)C(=O)O)n2)ccc1O.NCCO.NCCO | 0.71

system: Rattus norvegicus; assay: Antiallergic activity by rat passive cutaneous anaphylaxis (PCA) assay when administered perorally; value ranges between (0.4-2.3.); format: functional; conditions: po
Method in brief: (§2)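 Rats were passively sensitized intradermally with diluted reaginic anti-ovalbumin serum 24 h before challenge. Compound was suspended in 1% acacia and dosed by oral feeding needle at 1 mL/kg. After 20-30 min, rats were challenged with 0.02 mg ovalbumin in 0.5 mL 2% Evans Blue. Blued areas were measured 30 min after challenge. Six rats per dose; ED50 is 50% area reduction from control, with 95% confidence limits.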

SMILES | ED50 [mg/kg]
NCCO.O=C(O)C(=O)Nc1nc(-c2ccc(F)cc2)cs1 | 0.9

system: Rattus norvegicus; assay: Antiallergic activity by rat passive cutaneous anaphylaxis (PCA) assay when administered per orally;value ranges between (0.15-0.94.); format: functional; conditions: po; method in brief: as §2

SMILES | ED50 [mg/kg]
CC(=O)Nc1ccc(-c2csc(NC(=O)C(=O)O)n2)cc1 | 0.37

system: Rattus norvegicus; assay: Antiallergic activity by rat passive cutaneous anaphylaxis (PCA) assay when administered perorally; value ranges between (1.3-3.3); format: functional; conditions: po; method in brief: as §2

SMILES | ED50 [mg/kg]
Cc1sc(NC(=O)C(=O)O)nc1-c1ccccc1.NCCO | 2.5

system: Rattus norvegicus; assay: Antiallergic activity by rat passive cutaneous anaphylaxis (PCA) assay when administered perorally; value ranges between […]; format: functional; conditions: po; method in brief: as §2

SMILES | ED50 [mg/kg]
CCOC(=O)C(=O)Nc1nc(-c2ccccc2O)cs1 | 8.2

system: Rattus norvegicus; assay: Antiallergic activity by rat passive cutaneous anaphylaxis (PCA) assay when administered per orally;value ranges between (0.18-1.48).; format: functional; conditions: po; method in brief: as §2

SMILES | ED50 [mg/kg]
Cc1sc(NC(=O)C(=O)O)nc1-c1ccc2c(c1)OCCO2 | 0.5

system: Rattus norvegicus; assay: Antiallergic activity by rat passive cutaneous anaphylaxis (PCA) assay when administered per orally;value ranges between (0.4-0.8.); format: functional; conditions: po; method in brief: as §2

SMILES | ED50 [mg/kg]
CCOc1ccc(-c2csc(NC(=O)C(=O)O)n2)cc1.NCCO | 0.54

system: Rattus norvegicus; assay: Antiallergic activity by rat passive cutaneous anaphylaxis (PCA) assay when administered per orally;value ranges between (0.5-3.27); format: functional; conditions: po; method in brief: as §2

SMILES | ED50 [mg/kg]
COC(=O)C(=O)Nc1nc(-c2ccc(OC)c(OC)c2)cs1 | 1.2

system: Rattus norvegicus; assay: Antiallergic activity by rat passive cutaneous anaphylaxis (PCA) assay when administered per orally;value ranges between (0.64-6.67).; format: functional; conditions: po; method in brief: as §2

SMILES | ED50 [mg/kg]
COc1cc(-c2csc(NC(=O)C(=O)O)n2)ccc1O.NCCO | 2.1

system: Rattus norvegicus; assay: Antiallergic activity by rat passive cutaneous anaphylaxis (PCA) assay when administered per orally;value ranges between (0.7-1.6); format: functional; conditions: po; method in brief: as §2

SMILES | ED50 [mg/kg]
CN(C)c1ccc(-c2csc(NC(=O)C(=O)O)n2)cc1 | 1.1

system: Rattus norvegicus; assay: Antiallergic activity by rat passive cutaneous anaphylaxis (PCA) assay when administered per orally;value ranges between (0.91-5.2); format: functional; conditions: po; method in brief: as §2

SMILES | ED50 [mg/kg]
CCOC(=O)C(=O)Nc1nc(-c2ccco2)cs1 | 2.2

system: Rattus norvegicus; assay: Antiallergic activity by rat passive cutaneous anaphylaxis (PCA) assay when administered per orally;value ranges between (1.0-4.8).; format: functional; conditions: po; method in brief: as §2

SMILES | ED50 [mg/kg]
CCOC(=O)C(=O)Nc1nc(-c2ccc(O)c(C)c2)cs1 | 2.2

system: Rattus norvegicus; assay: Antiallergic activity by rat passive cutaneous anaphylaxis (PCA) assay when administered per orally;value ranges between (1.0-6.6).; format: functional; conditions: po; method in brief: as §2

SMILES | ED50 [mg/kg]
CCOC(=O)C(=O)Nc1nc(-c2ccc(O)c(C(C)=O)c2)cs1 | 2.6

system: Rattus norvegicus; assay: Antiallergic activity by rat passive cutaneous anaphylaxis (PCA) assay when administered per orally;value ranges between (1.02-2.15).; format: functional; conditions: po; method in brief: as §2

SMILES | ED50 [mg/kg]
COc1ccc(-c2csc(NC(=O)C(=O)O)n2)cc1OC | 1.48

system: Rattus norvegicus; assay: Antiallergic activity by rat passive cutaneous anaphylaxis (PCA) assay when administered per orally;value ranges between (1.3-23).; format: functional; conditions: po; method in brief: as §2

SMILES | ED50 [mg/kg]
O=C(O)C(=O)Nc1ncc(-c2ccccc2)s1 | 4.03

system: Rattus norvegicus; assay: Antiallergic activity by rat passive cutaneous anaphylaxis (PCA) assay when administered per orally;value ranges between (1.4-4.6.); format: functional; conditions: po; method in brief: as §2

SMILES | ED50 [mg/kg]
NCCO.O=C(O)C(=O)Nc1nc(-c2ccc([N+](=O)[O-])cc2)cs1 | 2.5

system: Rattus norvegicus; assay: Antiallergic activity by rat passive cutaneous anaphylaxis (PCA) assay when administered per orally;value ranges between (3.44-9.04); format: functional; conditions: po; method in brief: as §2

SMILES | ED50 [mg/kg]
COc1cc(-c2csc(NC(=O)C(=O)O)n2)cc(OC)c1OC.NCCO | 5.8

system: Rattus norvegicus; assay: Antiallergic activity by rat passive cutaneous anaphylaxis (PCA) assay when administered per orally;value ranges between (4.67-21.77); format: functional; conditions: po; method in brief: as §2

SMILES | ED50 [mg/kg]
CCOC(=O)C(=O)Nc1nc(-c2cc(OC)c(OC)c(OC)c2)cs1 | 14.5

system: Rattus norvegicus; assay: Antiallergic activity by rat passive cutaneous anaphylaxis (PCA) assay when administered per orally;value ranges between( 0.4-3.0.); format: functional; conditions: po; method in brief: as §2

SMILES | ED50 [mg/kg]
CN(C)c1cccc(-c2csc(NC(=O)C(=O)O)n2)c1.NCCO | 1.7

system: Rattus norvegicus; assay: Antiallergic activity by rat passive cutaneous anaphylaxis (PCA) assay when administered per orally;value ranges between( 0.5-2.9).; format: functional; conditions: po; method in brief: as §2

SMILES | ED50 [mg/kg]
CCOC(=O)C(=O)Nc1nc(-c2ccncc2)cs1 | 1.2

system: Rattus norvegicus; assay: Antiallergic activity by rat passive cutaneous anaphylaxis (PCA) assay when administered perorally; format: functional; conditions: po; method in brief: as §2

SMILES | ED50 [mg/kg]
NC(=O)C(=O)Nc1nc(-c2ccccc2)cs1 | ~1

system: Rattus norvegicus; assay: Antiallergic activity by rat passive cutaneous anaphylaxis (PCA) assay when administered per orally.;value ranges between (1.3-3.2); format: functional; conditions: po; method in brief: as §2

SMILES | ED50 [mg/kg]
CCOC(=O)C(=O)Nc1nc(-c2ccc(OCC)cc2)cs1 | 2.1

system: Rattus norvegicus; assay: Antiallergic activity by rat passive cutaneous anaphylaxis (PCA) assay when administered per orally;value ranges between (0.11-0.75.); format: functional; conditions: po; method in brief: as §2

SMILES | ED50 [mg/kg]
CCOC(=O)C(=O)Nc1nc(-c2ccc(NC(C)=O)cc2)cs1 | 0.29

system: Rattus norvegicus; assay: Antiallergic activity by rat passive cutaneous anaphylaxis (PCA) assay when administered per orally; format: functional; conditions: po; method in brief: as §2

SMILES | ED50 [mg/kg]
CCOC(=O)C(=O)Nc1nc(-c2cccc(OC)c2)cs1 | ~20
CCOC(=O)C(=O)Nc1nc(-c2ccc(N3CCOCC3)cc2)cs1 | > 100
O=C(O)C(=O)Nc1nc(-c2ccc(O)cc2)cs1 | > 3
CCOC(=O)C(=O)Nc1nc(-c2ccc(O)cc2)cs1 | ~15
CCOC(=O)C(=O)Nc1nc(-c2ccccn2)cs1 | ~10
CCOC(=O)C(=O)Nc1nc(-c2ccc(Sc3ccccc3)cc2)cs1 | > 3
Cc1cc(C)c(-c2csc(NC(=O)C(=O)O)n2)c(O)c1.NCCO | > 10
CCOC(=O)C(=O)Nc1nc(-c2ccccc2OC)cs1 | > 30
NCCO.O=C(O)C(=O)Nc1nc(-c2cccc(O)c2)cs1 | 3
COc1ccc(OC)c(-c2csc(NC(=O)C(=O)O)n2)c1.NCCO | ~7
NCCO.O=C(O)C(=O)Nc1nc(-c2ccc(O)c(O)c2)cs1 | 0.1
COc1cc(OC)cc(-c2csc(NC(=O)C(=O)O)n2)c1 | ~1
CCCC(=O)Nc1ccc(-c2csc(NC(=O)C(=O)OCC)n2)cc1 | > 10
COc1ccc(-c2csc(NC(=O)C(=O)O)n2)c(OC)c1 | > 10
CC(=O)c1cc(-c2csc(NC(=O)C(=O)O)n2)ccc1O.NCCO.NCCO | ~1
CCOC(=O)C(=O)Nc1nc(-c2ccc(N(C)C)cc2)cs1 | ~1
Cc1cc(O)ccc1-c1csc(NC(=O)C(=O)O)n1.NCCO | > 10
